CHO parental Ca: counter-screen: ATP calcium response change in parental CHO cells; parental CHO-K1, ATP-induced calcium, Fluo-8 fluorescence; inhibition, % at 5.6 µM; hit rate 0.63% among 330,000; AID 463079;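 active = inhibition above that plate's mean sample inhibition plus 3 SD, cut at about 26% in these data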
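Assay system – parental CHO cells · Reagent – ATP stimulus · Detection – intracellular calcium via Fluo-8 no-wash fluorescent dye · Evaluation – percent inhibition of ATP-evoked calcium rise, normalized to controls · Controls – ATP wells versus no-ATP DMSO wells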
OX1R antag-1: antagonists of human orexin 1 receptor. O43613. CHO/OX1R cells, Fluo-8 calcium fluorescence, orexin A. inhibition, % at 5 µM. hit rate 0.43% among 330,000. AID 434989;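 active = inhibition above its plate's threshold, mean inhibition of all tested compounds on the plate plus 3 SD, cut at about 37% in these data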
Target sequence (O43613 whole entry, looked up): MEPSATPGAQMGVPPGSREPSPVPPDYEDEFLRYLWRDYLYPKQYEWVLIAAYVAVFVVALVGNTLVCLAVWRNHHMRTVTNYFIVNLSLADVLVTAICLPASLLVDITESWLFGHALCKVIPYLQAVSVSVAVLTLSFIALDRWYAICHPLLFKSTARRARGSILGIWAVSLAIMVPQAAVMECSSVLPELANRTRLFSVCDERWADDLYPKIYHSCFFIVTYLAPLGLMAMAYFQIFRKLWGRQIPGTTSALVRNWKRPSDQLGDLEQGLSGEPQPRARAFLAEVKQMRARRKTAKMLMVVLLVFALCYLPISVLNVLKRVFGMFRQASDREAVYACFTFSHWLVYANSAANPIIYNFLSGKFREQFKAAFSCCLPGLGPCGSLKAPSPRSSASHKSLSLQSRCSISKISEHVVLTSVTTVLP
OX1R antag-2: OX1R (human) antagonism; O43613; OX1R-expressing cells, FRET antagonist read-out; inhibition, % at 6.6 µM; hit rate 1.8% among 330,000; AID 485270; in the data active = inhibition mostly above about 38%, no sharp cut-off; inactive = mostly below about 40%
TAAR1 antagonist: antagonists of human TAAR1; inhibition, % at 3 µM; hit rate 1.5% among 360,000; CHO RD-HGA16 TAAR1, Fluo-8 calcium fluorescence, antagonist; AID 624466;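 active = inhibition above a per-plate cutoff, the mean inhibition of test compounds on that plate plus 3 SD, cut at about 49% in these data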
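Test system: RD-HGA16 CHO cells with stable hTAAR1 and Gα16 / Probe or stimulus: EC80 β-phenethylamine stimulus / Times: seeding 17-24 h prior, 75-min 37 °C, 30-min RT dye loading / Detection: Fluo-8 calcium-sensitive fluorescence / Read-out basis: % inhibition scaled between DMSO and EC80 PEA controls / Repeats: singlicate, one well per test compound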
GPR7 antag: blocks human GPR7 receptor signaling | inhibition, % at 4.4 µM | GPR7-expressing cells, fluorescence antagonist assay | AID 1861 | hit rate 1.1% among 290,000 | P48145; in the data active = inhibition above about 16%, passing the limit was not always enough;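 note: cells stimulated with the agonist NPW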
Target sequence (P48145 whole entry, looked up): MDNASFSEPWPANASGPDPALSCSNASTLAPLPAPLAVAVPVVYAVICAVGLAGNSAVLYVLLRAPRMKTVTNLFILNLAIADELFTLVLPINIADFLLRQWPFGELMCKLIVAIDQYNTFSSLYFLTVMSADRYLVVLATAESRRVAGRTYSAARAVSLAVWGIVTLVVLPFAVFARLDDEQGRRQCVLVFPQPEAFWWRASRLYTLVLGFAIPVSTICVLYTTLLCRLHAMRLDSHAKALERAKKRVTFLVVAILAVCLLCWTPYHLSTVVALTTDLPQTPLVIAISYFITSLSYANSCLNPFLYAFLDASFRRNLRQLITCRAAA
TAAR1 agonist: human TAAR1 agonism; Q96RJ0; hit rate 0.99% among 360,000; activation, % at 3 µM; CHO RD-HGA16 TAAR1, Fluo-8 calcium fluorescence; vehicle wells 0%, saturating PEA agonist 100%;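 active = activation above the mean activation of all test compounds in the run plus 3 SD, cut at about 38% in these data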
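test system = CHO RD-HGA16 cells carrying human TAAR1 plus Gα16 | schedule = 17-24 h seeding, 75 min 37 °C dye, 30 min RT | compound dosing = 3 µM single concentration | control set = DMSO and PEA EC100 | replicates = n 1 | signal = Fluo-8 fluorescence, 5 s baseline then 140 s kinetic read | measure = percent activation vs PEA EC100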
TAAR1 nonsel count: counter-screen for TAAR1 antagonists: nonselective antagonists; shares compounds with TAAR1 antagonist; counterscreen cell line, calcium fluorescence, antagonist mode; inhibition, % at 3 µM; hit rate 77% among 2,400; AID 651780; in the data active = inhibition above about 22%;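 note: CHO-Ga16 host cells stimulated with ATP at an EC80 level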
TAAR1 ant conf: confirmation of human TAAR1 antagonists; AID 651785; TAAR1-expressing cells, fluorescence antagonist read-out; shares compounds with TAAR1 antagonist; inhibition, % at 3 µM; hit rate 40% among 2,400; in the data active = inhibition above about 49%;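 note: CHO-Ga16 host cells challenged with agonist PEA near its EC80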
Ga16 ag counter: counter-screen for TAAR1 antagonists: nonselective Ga16 agonists; shares compounds with TAAR1 antagonist; Ga16-expressing cells, calcium fluorescence, agonist counterscreen; activation, % at 3 µM; hit rate 18% among 2,400; AID 651953; in the data active = activation above about 12%
TAAR1 ag counter: activates human TAAR1 in antagonist counter-screen; shares compounds with TAAR1 antagonist; hTAAR1 cell line, fluorescence activation, agonist mode; activation, % at 3 µM; hit rate 2% among 2,400; AID 651955; in the data active = activation above about 37%;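 note: CHO cells stably expressing TAAR1 with calcium dye readout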
A number is an active result; – = inactive; · = no result shown. Compounds with a hit are over-represented: about 4.6% of the library has one in this group of screens.

SMILES | CHO parental Ca | OX1R antag-1 | OX1R antag-2 | TAAR1 antagonist | GPR7 antag | TAAR1 agonist | TAAR1 nonsel count | TAAR1 ant conf | Ga16 ag counter | TAAR1 ag counter
COc1cc(CNCCN2CCOCC2)ccc1OCc1ccc(Cl)cc1 | – | – | – | – | – | – | · | · | · | ·
COc1ccc2c(c1)c(=O)oc1cc(OC(C(=O)O)c3ccccc3)ccc12 (stereo not drawn) | – | – | – | 104 | – | – | – | – | – | –
Cc1cc(Nc2ccc(Cl)c(C(F)(F)F)c2)cc(=O)n1-c1ccc(Cl)c(C(F)(F)F)c1 | · | · | · | – | · | – | · | · | · | ·
Cc1cc(F)ccc1S(=O)(=O)N1CCCOC1CNC(=O)C(=O)NCCc1ccccc1 (stereo not drawn) | – | – | – | – | – | – | · | · | · | ·
Cc1ccc(C)c(/C=N/Nc2ccccn2)c1 | – | – | – | 105 | – | – | – | – | – | –
Cc1ccc(S(=O)(=O)N2CCCCC2)cc1NC(=O)c1cncc(Br)c1 | · | · | · | – | · | – | · | · | · | ·
CN(Cc1ccccc1)C(=O)c1ncn(Cc2ccccc2)c1C(=O)N(C)Cc1ccccc1 | – | – | – | 64 | · | – | 29 | 56 | 12 | –
COc1ccccc1NC(=O)Nc1ccc(NC(=O)c2ccccc2O)cc1 | – | – | – | 61 | – | – | 39 | – | – | –
Cc1cc(C)cc(N(CCC#N)C(=O)CSc2nc3ccccc3c(=O)[nH]2)c1 | – | – | – | – | · | – | · | · | · | ·
CCOC(=O)c1c(NC(=O)CSc2nnc(C)s2)sc2c1CCC(C)C2 (stereo not drawn) | – | – | – | – | – | – | · | · | · | ·
Cc1ccccc1N(C(=O)c1snc(C(N)=O)c1N)C(C(=O)NCc1ccccc1)c1ccc(O)cc1 (stereo not drawn) | – | – | – | 64 | – | – | 30 | 54 | – | –
COC(=O)c1cc2c(c3c4cc(C)ccc4n(C(=O)c4ccccc4)c13)C(=O)N(Cc1ccccc1)C2 | · | · | · | 67 | · | – | 29 | 56 | – | –
COc1ccc(S(=O)(=O)N(CC(=O)Nc2ccc3c(c2)OCO3)c2ccccc2OC)cc1 | – | – | – | 69 | – | – | 27 | 56 | – | –
O=C(O)CSCc1cnn(-c2ccccc2)c1-n1cccc1 | – | – | – | – | – | – | · | · | · | ·
O=C(Nc1ccccc1)c1cccc(N2C(=O)C3C4C=CC(C5CC45)C3C2=O)c1 (stereo not drawn) | – | – | – | – | – | – | · | · | · | ·
COC(=O)c1cccc(NC(=O)/C=C/c2cccc([N+](=O)[O-])c2)c1 | – | – | – | – | – | – | · | · | · | ·
CCNC(=S)N/N=C/c1cccc(OCc2c(F)cccc2Cl)c1 | – | – | – | 57 | – | – | – | – | – | –
CCCCCCCCN1C(=O)[C@@H](CC(=O)N2CCSCC2)C[C@@]2(C(=O)OC)C1=C[C@H](C(C)(C)C)O[C@@H]2C | · | · | · | – | · | – | · | · | · | ·
CCOc1ccc(NC(=O)CN(C)C(=O)c2cc(-c3ccncc3)nc3ccccc23)cc1OCC | – | – | – | 67 | · | – | 30 | – | – | –
NS(=O)(=O)c1cccc(NC(=O)c2cc(-c3cccs3)nc3ccccc23)c1 | – | – | – | 67 | – | – | 37 | 50 | – | –
COc1ccc(S(N)(=O)=O)cc1N(C)S(=O)(=O)c1ccccc1 | – | – | – | – | – | – | · | · | · | ·
C=CCN1CC(COCc2ccccc2)OCCS1(=O)=O (stereo not drawn) | · | · | · | – | · | – | · | · | · | ·
COc1ccc(C(=O)C2CCCN(Cc3cccn3-c3ccccn3)C2)c(OC)c1 (stereo not drawn) | – | – | – | – | – | – | · | · | · | ·
CSc1ccc(NC(=O)C2(C)CCN2C(=O)c2cc(C)n(C)n2)cc1 (stereo not drawn) | · | · | · | – | · | – | · | · | · | ·
COc1ccc(-c2nc3ccc(C)cn3c2NCc2ccc3c(c2)OCO3)cc1 | – | – | – | – | – | – | · | · | · | ·
SMILES | CHO parental Ca | OX1R antag-1 | OX1R antag-2 | TAAR1 antagonist | GPR7 antag | TAAR1 agonist | TAAR1 nonsel count | TAAR1 ant conf | Ga16 ag counter | TAAR1 ag counter
C=CCN(Cc1ccc(Cl)s1)C(=O)c1ccc(F)c(S(=O)(=O)N2CCOCC2)c1 | – | – | – | – | · | – | · | · | · | ·
Cn1c(=O)c2cc(NC(=O)NCc3ccc(F)cc3)ccc2n1C | · | · | · | – | · | – | · | · | · | ·
CC(NC(=O)c1cc2c(=O)n(C)c3ccccc3c2n1C)c1ccc2c(c1)OCCO2 (stereo not drawn) | – | – | – | 59 | – | – | 22 | – | – | –
COCCNC(=O)C1(C)CCCN(C(=O)c2cc(C)oc2C)C1 (stereo not drawn) | · | · | · | – | · | – | · | · | · | ·
Cc1cc(NC(=O)CCC(=O)N(Cc2ccco2)C(C(=O)NC2CCCC2)c2ccccc2)no1 (stereo not drawn) | – | – | – | – | – | – | · | · | · | ·
COc1ccc(O)c(/C=N/NC(=S)Nc2cccc(S(=O)(=O)N(C)C)c2)c1 | – | – | – | 68.2 | – | – | 49.7 | 62.2 | 18.8 | –
COc1ccc(NC(=O)N2C[C@H]3CON(C)[C@H]3C[C@H]2c2ccc(N3CCCCC3)cc2)cc1 | · | · | · | – | · | – | · | · | · | ·
CC(=O)N(C)c1ccc(NC(=O)Nc2ccc(C)cc2)cc1 | – | – | – | 57 | – | – | – | – | – | –
COc1nc(N/N=C/c2ccc(-c3ccccc3[N+](=O)[O-])o2)nc(N2CCOCC2)n1 | – | – | – | 64 | – | – | – | – | 12 | –
COc1ccccc1/C=C/C(=O)OCC(=O)Nc1c(C)nn(-c2ccccc2)c1C | – | – | – | 66 | · | – | 21 | – | – | –
COc1cccc(OCc2cc(C(=O)N(Cc3ccccc3)CC3CC3)no2)c1 | – | – | – | 54 | – | – | 28 | – | – | –
N#CC1=C(N)Oc2cc3ccccc3cc2C1c1cccnc1 (stereo not drawn) | – | – | – | – | – | – | · | · | · | ·
Cc1ccccc1Cn1cccc1/C=C1/C(=N)N2C=CSC2=NC1=O | – | – | – | 62 | – | – | 32 | – | – | –
CCOc1ccc(S(=O)(=O)N2CCC(C(=O)Nc3cc(S(C)(=O)=O)ccc3Cl)CC2)cc1 | – | – | – | – | · | – | · | · | · | ·
O=C(CN1CCOCC1)Nc1ccc2c(c1)OCO2 | – | – | – | – | – | – | · | · | · | ·
CN(C)S(=O)(=O)N1CCC(Oc2cccc(C(=O)NCCC3=CCCCC3)c2)CC1 | – | – | – | 81 | – | – | 43 | 60 | 13 | –
COCCN1Cc2cc(C(=O)OC)c3c(c2C1=O)c1cc(F)ccc1n3C(=O)c1ccccc1 | · | · | · | 74 | · | – | 32 | 49 | – | –
C[C@H](NC(=O)C[C@@H]1C[C@@H]2c3cc(NC(=O)C4CCC4)ccc3O[C@@H]2[C@@H](CO)O1)c1ccccc1 | · | · | · | – | · | – | · | · | · | ·
CN(CC(=O)Nc1ccc(Cl)cc1)C(=O)c1cc(-c2cccs2)nn1-c1ccccc1 | – | – | – | 66 | · | – | 25 | – | – | –

Bioassay records (PubChem)
